Laboratory results taken from ChEMBL document CHEMBL4138188, “Eurycomalactone Inhibits Expression of Endothelial Adhesion Molecules at a Post-Transcriptional Level” (J Nat Prod, 2017).
The source made the active and inactive calls. No cut-off for these calls is given here.

Columns and labels:
[1] = (§1) Inhibition of NF-kappaB in HUVECtert assessed as reduction in TNFalpha-induced VCAM-1 expression level pretreated for 30 mins followed by TNFalpha stimulation measured after 18 hrs by flow cytometry; set-up: species or system Homo sapiens
Summary of the method: (§2)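 FITC-antibody surface staining, flow cytometry; expression relative to TNFα-stimulated control. Parthenolide 10 μM as positive control; means ± SD, n = 3, one-way ANOVA/Dunnett versus vehicle.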

[2] = species: Homo sapiens; assay: as §1; summary of the method: as §2
[3] = (§3) Inhibition of NF-kappaB in HUVECtert assessed as reduction in TNFalpha-induced ICAM-1 expression level pretreated for 30 mins followed by TNFalpha stimulation measured after 18 hrs by flow cytometry; set-up: species or system Homo sapiens; summary of the method: as §2
[4] = species: Homo sapiens; assay: as §3; summary of the method: as §2
[5] = Effect on basal VCAM-1 expression level in HUVECtert at 0.5 to 10 uM incubated for 30 mins by flow cytometry; type: ADME; settings: human, 0.5 h
Summary of the method: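 Unstimulated HUVECtert treated with 0.5−10 μM test agent without TNFα; surface VCAM-1, ICAM-1 or E-selectin stained with FITC-labelled antibodies and read by flow cytometry.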

[6] = species: Homo sapiens; assay: Cytotoxicity against HUVECtert assessed as reduction in cell viability after 18 hrs by resazurin dye based fluorescence assay; type: functional
Summary of the method: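 HUVECtert (passage ≤15) seeded on gelatin-coated wells, grown 48 h, then exposed to test agent or 0.1% DMSO vehicle, with or without TNFα; digitonin 100 μg/mL as positive control. After 18 h, supernatant removed, cells washed, then 2 h with 10 μg/mL resazurin in PBS; metabolic conversion read relative to vehicle.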

[7] = biological target: T1, Inhibitor of nuclear factor kappa-B kinase subunit alpha (Homo sapiens) (UniProt O15111); assay: Inhibition of IKKalpha phosphorylation level in TNFalpha-stimulated HUVECtert at 2 uM pretreated for 30 mins followed by TNFalpha stimulation measured after 5 to 15 mins by Western blot analysis
T1 sequence (whole entry): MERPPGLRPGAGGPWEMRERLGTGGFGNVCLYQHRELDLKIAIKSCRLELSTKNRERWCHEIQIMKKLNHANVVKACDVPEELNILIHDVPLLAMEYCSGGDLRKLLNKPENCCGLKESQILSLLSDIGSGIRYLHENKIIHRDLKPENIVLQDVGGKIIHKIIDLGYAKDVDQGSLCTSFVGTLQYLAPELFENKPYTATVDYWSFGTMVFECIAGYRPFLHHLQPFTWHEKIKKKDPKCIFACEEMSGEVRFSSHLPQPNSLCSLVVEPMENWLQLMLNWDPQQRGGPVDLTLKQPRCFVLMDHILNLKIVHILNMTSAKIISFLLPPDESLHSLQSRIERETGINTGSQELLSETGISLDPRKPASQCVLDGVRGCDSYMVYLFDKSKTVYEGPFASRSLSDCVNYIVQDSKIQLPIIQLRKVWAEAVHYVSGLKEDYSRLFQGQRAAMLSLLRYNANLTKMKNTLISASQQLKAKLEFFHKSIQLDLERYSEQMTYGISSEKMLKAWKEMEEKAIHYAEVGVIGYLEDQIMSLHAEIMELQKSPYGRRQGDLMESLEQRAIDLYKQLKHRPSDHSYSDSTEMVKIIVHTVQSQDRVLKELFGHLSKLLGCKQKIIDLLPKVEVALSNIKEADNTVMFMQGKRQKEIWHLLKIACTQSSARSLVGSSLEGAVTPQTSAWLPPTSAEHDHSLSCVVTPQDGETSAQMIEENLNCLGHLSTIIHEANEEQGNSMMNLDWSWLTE
Summary of the method: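 HUVECtert on gelatin-coated dishes pretreated with 2 μM agent or 0.1% DMSO, then TNFα 10 ng/mL; p-IKKα/β, p-IκBα and total IκBα immunoblotted at 5 or 15 min post-stimulation, actin loading control; means ± SD, n = 3, one-way ANOVA/Dunnett.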

[8] = biological target: Transcription factor p65 (Homo sapiens) (UniProt Q04206); assay: Inhibition of TNFalpha-stimulated NF-kappaB p65 nuclear translocation in HUVECtert nuclear extracts at 2 uM pretreated for 30 mins followed by TNFalpha stimulation measured after 1 hr by Western blot method
Summary of the method: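 Cells grown 48 h, pretreated 30 min with 2 μM or 0.1% DMSO, then TNFα 10 ng/mL for 1 h. Hypotonic NP40 lysis gave cytosol; nuclei extracted in 420 mM NaCl HEPES buffer pH 7.5. Nuclear p65 by Western blot, lamin loading control, tubulin/lamin verifying fractions; n = 3.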

[9] = species: Homo sapiens; assay: Inhibition of NF-kappaB in HUVECtert assessed as reduction in TNFalpha-induced VCAM-1 mRNA expression level at 5 uM pretreated for 30 mins followed by TNFalpha stimulation measured after 4 hrs by qRT-PCR analysis
[10] = species: Homo sapiens; assay: Inhibition of NF-kappaB in HUVECtert assessed as reduction in TNFalpha-induced VCAM-1 mRNA expression level at 0.5 uM pretreated for 30 mins followed by TNFalpha stimulation measured after 4 hrs by qRT-PCR analysis
[11] = species: Homo sapiens; assay: Reduction in cyclin D1 level in HUVECtert at 2 uM by Western blot analysis; type: functional; settings: TDE = time-dependent effect
Summary of the method: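 HUVECtert treated with 1 μM cycloheximide, 2 μM agent, vehicle, or left untreated for a time course; cyclin D1 or survivin by Western blot, actin loading control; means ± SD of three blots, one-way ANOVA/Dunnett versus untreated.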

[12] = species: Homo sapiens; assay: Inhibition of de novo protein synthesis in HUVECtert at 2 to 5 uM after 30 mins by Click-iT OPP/Alexa fluor 488 picolyl azide reagent based flow cytometry; type: functional
Summary of the method: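 HUVECtert (1 × 10^6 cells in tubes) exposed 30 min to agent (2 or 5 μM; cycloheximide 1−35 μM) or vehicle, then 20 μM OPP 30 min; fixed, permeabilised, Alexa 488 click-labelled in Tris buffer pH 7.4; FL-1 flow cytometry relative to control; n = 3, one-way ANOVA/Dunnett.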

Chain of Transcription factor p65 (Homo sapiens) (Q04206 whole entry): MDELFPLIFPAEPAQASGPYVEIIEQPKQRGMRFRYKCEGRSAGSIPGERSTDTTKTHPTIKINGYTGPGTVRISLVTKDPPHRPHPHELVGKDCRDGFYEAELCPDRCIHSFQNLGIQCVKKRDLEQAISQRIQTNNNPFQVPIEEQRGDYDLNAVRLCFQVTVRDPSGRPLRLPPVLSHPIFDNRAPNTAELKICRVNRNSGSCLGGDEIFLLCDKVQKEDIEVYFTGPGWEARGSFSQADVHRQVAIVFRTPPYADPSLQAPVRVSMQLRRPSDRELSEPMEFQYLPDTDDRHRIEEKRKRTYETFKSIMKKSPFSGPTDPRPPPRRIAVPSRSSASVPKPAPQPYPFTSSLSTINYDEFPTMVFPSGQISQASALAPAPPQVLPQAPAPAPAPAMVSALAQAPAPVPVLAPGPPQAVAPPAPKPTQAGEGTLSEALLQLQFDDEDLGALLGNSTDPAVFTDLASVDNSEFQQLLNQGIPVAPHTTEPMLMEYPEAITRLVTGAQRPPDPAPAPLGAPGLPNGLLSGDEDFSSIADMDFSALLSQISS

## CC1=CC(=O)[C@@H](O)[C@@]2(C)[C@H]1CC(=O)[C@@]1(C)[C@H]3C(=O)O[C@H]([C@@H]3C)[C@H](O)[C@@H]12 [EURYCOMALACTONE]
[1]
  IC50: 540 nM
[2]
  inhibition: Dose-dependent effect
[3]
  IC50: 580 nM
[4]
  inhibition: Dose-dependent effect
[5]
  Activity: Non-Toxic
[6]
  Activity: inactive
[7]
  inhibition: inactive
[8]
  inhibition: inactive
[9]
  inhibition: Active
[10]
  inhibition: inactive
[11]
  Activity: Tde
[12]
  inhibition: Active
